Article PMC7885995 (Oncogene, 2020)

Tests used:
GBM PDX lines = experiment: BAPTA calcium chelation before MED2; type: cell-based, human; conditions: BAPTA pretreatment, low concentrations, 5-hour CTL2/MED2; X1441, JX39, JX59
In short: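 Cells were pretreated with BAPTA-AM and then exposed to CTL2 or MED2 for 5 h, at 2.5 μM for X1441 and 5 μM for JX39 and JX59, with relative viability as read-out. For SYTOX, cells were pretreated with 50μM BAPTA and given peptide for 1.5 h. Percent SYTOX-positive cells was scored on the Xcyto10 image cytometer at 4X. Analysis used two-way ANOVA with Tukey's test.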

JX39 (classical GBM PDX) = experiment: Cell viability; type: cell-based, human; conditions: JX39, 5μM MED2, normalized to 5μM CTL2, 72 h, n=4
In short: (§1)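 1 × 10^4 Trypan blue-counted live cells were plated in 90 μL medium in 4 replicates; PDX cells were kept in neurosphere medium and NHAs in standard medium. Peptide (PBS-reconstituted, added as 10X in medium) went on 2 h after plating. CellTiter-Glo ATP luminescence was read at 72 h. MED2 RLU was normalized to CTL2 (5 μM for 1–5 μM; 10 μM for 10 μM). GI50 was interpolated from a standard curve.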

XD456 = experiment: Time-lapse imaging and SYTOX uptake; type: cell-based, human; conditions: XD456, 3μM, time-lapse imaging
In short: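 XD456 cells were given 3μM MED2 and tracked by time-lapse still frames at 10X. For membrane permeabilization, cells received 5μM CTL2 or MED2 and were imaged every 5 min for 125 min at 20X. Imaging was on CellInsight CX7 in a heated CO2 chamber using Hoechst and SYTOX orange channels. Mean SYTOX intensity per cell was scored from n>400 cells.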

[1] = tested on: normal human astrocytes (NHAs); experiment: Cell viability; type: cell-based; conditions: CellTiter-Glo, 72 h
In short: as §1

PARP1 cleavage in XD456 = experiment: PARP1 cleavage immunoblot; type: cell-based, human; conditions: XD456, 3μM MED2, 5 and 24 hours
[2] = tested on: JX59 (mesenchymal GBM PDX); experiment: Cell viability; type: cell-based, human; conditions: JX59, 10μM MED2, normalized to 10μM CTL2, 72 h, n=4
In short: as §1

[3] = tested on: GBM PDX lines (proneural, classical, mesenchymal subtypes); experiment: Cell viability, statements for groups of GBM PDX lines; type: cell-based, human; conditions: multiple PDX subtypes, 5μM CTL2/MED2, 9 hours, p>0.05
[4] = tested on: XD456 (proneural GBM PDX); experiment: Cell viability; type: cell-based, human; conditions: XD456, 2.5μM MED2, 72 h, n=4
In short: as §1

[5] = tested on: intracellular calcium in XD456; experiment: Fluo-4 calcium imaging; type: cell-based, human; conditions: XD456, 3μM, serial imaging over two hours
In short: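 1 × 10^5 XD456 cells were attached in 24-well plates and loaded at 37C for 1.5 h in 1X Fluo-4 direct calcium assay buffer with 5mM probenecid. SYTOX and then 3μM CTL2 or MED2 were added. Serial live images, including one taken before peptide, were acquired at 10X on an EVOS FL using GFP and RFP channels.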

[6] = tested on: JX22 (mesenchymal GBM PDX); experiment: Cell viability; type: cell-based, human; conditions: JX22, 10μM MED2, normalized to 10μM CTL2, 72 h, n=4
In short: as §1

[7] = tested on: X1441 (proneural GBM PDX); experiment: Cell viability; type: cell-based, human; conditions: X1441, 2.5μM MED2, 72 h, n=4
In short: as §1

JX14 (classical GBM PDX) = experiment: Cell viability; type: cell-based, human; conditions: JX14, 10μM MED2, normalized to 10μM CTL2, 72 h, n=4
In short: as §1

JX12 (classical GBM PDX) = experiment: Cell viability; type: cell-based, human; conditions: JX12, 5μM MED2, normalized to 5μM CTL2, 72 h, n=4
In short: as §1

[8] = tested on: caspase 3/7 activation in GBM cells; experiment: Caspase 3/7 activation; type: cell-based, human
In short: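 Cells pretreated with 1–200μM QVD-OPh or 100μM Z-VAD-FMK received MED2 or CTL2. They were lifted with their media and stained for 30 min at RT with CellEvent green caspase 3/7 dye, Annexin-V AlexaFluor 647 and SYTOX orange in Annexin-V binding buffer. Imaging was on Xcyto10 at 4X with channel compensation. Read-out was mean caspase fluorescence per cell relative to CTL2 (n>5000 cells).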

[9] = tested on: X1016 PDX implanted into the brain of athymic nude mice; experiment: In vivo MED2-CY7 accumulation in orthotopic GBM PDX; parameters: species or system mouse; conditions: tail-vein, 3 hours, Pearl / Odyssey CLx imaging
In short: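 6-week-old female athymic nude mice were stereotactically implanted with 5 × 10^5 X1016 cells into the caudate putamen 1 week before dosing. They were sorted by bioluminescence for similar tumor burden and randomized, unblinded, to two doses of Cy7-labeled peptide. Peptide in 100 μL saline went by tail vein, with sacrifice at 3 h. Brains were formalin-fixed, cut into 5 mm coronal slices and imaged on Pearl. Paraffin sections were H&E-stained or imaged on Odyssey CLx at […].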

athymic nude mice = experiment: In vivo MED2-CY7 biodistribution, tumor-naïve mice; parameters: species or system mouse; conditions: 3 hours

CC(=O)OCOC(=O)CN(CC(=O)OCOC(C)=O)c1ccccc1OCCOc1ccccc1N(CC(=O)OCOC(C)=O)CC(=O)OCOC(C)=O [BAPTA, BAPTA-AM]
protection against MED2 cytotoxicity (GBM PDX lines): no protective effects

CC(C)C[C@H](NC(=O)[C@H](CCCCN)NC(=O)[C@H](Cc1ccccc1)NC(=O)[C@H](CO)NC(=O)[C@H](CCCCN)NC(=O)[C@H](CCCCN)NC(=O)[C@H](Cc1ccccc1)NC(=O)[C@H](CO)NC(=O)[C@H](Cc1ccccc1)NC(=O)[C@H](CCCNC(=N)N)NC(=O)[C@H](CCCCN)NC(=O)[C@H](CCCCN)NC(=O)[C@H](CCCCN)NC(=O)[C@H](CCCCN)NC(=O)[C@H](CCCCN)NC(=O)[C@@H](N)CSC1CC(=O)N(CCC(=O)N[C@@H](Cc2ccc(O)cc2)C(=O)NCC(=O)N[C@@H](CCCNC(=N)N)C(=O)N[C@@H](CCCCN)C(=O)N[C@@H](CCCCN)C(=O)N[C@@H](CCCNC(=N)N)C(=O)N[C@@H](CCCNC(=N)N)C(=O)N[C@@H](CCC(N)=O)C(=O)N[C@@H](CCCNC(=N)N)C(=O)N[C@@H](CCCNC(=N)N)C(=O)N[C@@H](CCCNC(=N)N)C(N)=O)C1=O)C(=O)N[C@@H](CO)C(=O)NCC(=O)N[C@@H](Cc1ccccc1)C(=O)N[C@@H](CO)C(=O)N[C@@H](Cc1ccccc1)C(=O)N[C@@H](CCCCN)C(=O)N[C@@H](CCCCN)C(=O)N[C@@H](CC(N)=O)C(=O)N[C@@H](CCCCN)C(=O)N[C@@H](CCCCN)C(N)=O (some centres unmarked) [MED2]
reduction in viability (JX39 (classical GBM PDX)): > 50%
onset of morphological effects and signs of cellular injury (XD456): ≤ 1 hour
change in NHA viability ([1]; 5μM and 10μM): increases in viability
toxicity in NHAs ([1]; 10μM): no toxicity
PARP1 cleavage pattern (PARP1 cleavage in XD456): loss of both 122kD and 89kD bands with the formation of an approximately 72 kD band
reduction in viability [2]: > 50%
inhibition of viability in adherent vs suspension cells [3]: equally effective
reduction in viability [4]: > 50%
Fluo-4 intensity (intracellular calcium) [5]: increased within minutes
reduction in viability [6]: > 50%
reduction in viability [7]: > 50%
reduction in viability (JX14 (classical GBM PDX)): > 50%
reduction in viability (JX12 (classical GBM PDX)): > 50%
caspase 3/7 activation compared with CTL2 ([8]; MED2 treatment, P<0.001, n>5000): increased caspase 3/7 activation

CC(C)[C@H](NC(=O)c1ccc2ccccc2n1)C(=O)N[C@@H](CC(=O)O)C(=O)COc1c(F)cccc1F [QVD-OPh, reference compound]
reduction in MED2-induced caspase 3/7 activation ([8]; doubled QVD-OPh (200μM), n>5000): 50%

KKKKKRFSFKKSFKLSGFSFKKNKK-LC- K(Lumiprobe CY7) [MED2-CY7]
fluorescence in tumor-burdened regions of the brain compared to normal brain [9]: substantial increases
organs with greatest fluorescence intensity per mg tissue (athymic nude mice; 5 or 10 nanomoles, tail-vein, LI-COR Pearl, n=3 per dose group): kidney, liver, small and large intestines
brain partitioning (athymic nude mice; 5 or 10 nanomoles, tail-vein, n=3 per dose group): only a small percentage of total peptide reaching the brain
increase in brain (periventricular) fluorescence per mg tissue, 10nmol vs 5nmol (athymic nude mice; tail-vein injection, tumor-naïve nude mice, Pearl imaging, n=3, p=0.026): greater than threefold
